Data from article PMC5953009 (Chemical Science, 2015).
Values after ≈ are worked out from the molar mass of the structure shown. Where two headings read alike, the source gives them in different places. Marks after values point to notes of the source that are not given here. Values belong to the compound of their own block, whether it stands above or below them.

What was measured:
LecA = biological target: T1, LecA (Pseudomonas aeruginosa, UniProt Q05097); assay: Isothermal titration calorimetry; type: binding
T1 sequence (Q05097 1-122): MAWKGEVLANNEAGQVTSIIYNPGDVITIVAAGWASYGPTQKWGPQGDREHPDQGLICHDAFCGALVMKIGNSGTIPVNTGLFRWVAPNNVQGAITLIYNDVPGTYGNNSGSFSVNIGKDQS

[1] = tested on: Pseudomonas aeruginosa strain PAO1 biofilms; assay: Dispersal of already established biofilms; type: cell-based; details: 24 h
How it was run: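 PAO1 inoculum (LB overnight, washed, OD600 1) grown as biofilm 24 h at 37 °C, static, without compound, in 0.25% nutrient broth. Wells washed twice, then 0.25% broth with sterile-filtered test compound added (50 μM or stated concentration). After a further 24 h at 37 °C static, wells washed twice and stained 2.5–3 h with 0.5 mM WST-8/20 μM phenazine ethosulfate. A450 read; value is concentration giving complete dispersal.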

[2] = tested on: Pseudomonas aeruginosa PAO1; assay: Broth microdilution method; type: cell-based; details: standard 2-fold dilution assay, full LB medium
How it was run: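 Broth microdilution: 64 μM compound stocks in LB, sterile-filtered, diluted serially 1/2 in LB. PAO1 grown overnight in LB (37 °C, 180 rpm), diluted to OD600 0.022; 4 μL added to 150 μL sample (~5 × 10^5 CFU). Sterility, growth and polymyxin B (from 64 μg mL−1) controls. Incubated ~18 h at 37 °C, static. MTT (1 mg mL−1) added, 10 min RT. MIC = lowest concentration without visible growth by eye.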

[3] = tested on: Pseudomonas aeruginosa PAO1; details: cited from earlier work
LecB = LecB (Pseudomonas aeruginosa, UniProt Q9HYN5); assay: Isothermal titration calorimetry; type: binding
Chain of LecB (Q9HYN5 2-115 limits assumed): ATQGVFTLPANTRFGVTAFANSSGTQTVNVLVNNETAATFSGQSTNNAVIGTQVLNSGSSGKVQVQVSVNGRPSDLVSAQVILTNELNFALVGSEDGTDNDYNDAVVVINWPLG

[4] = tested on: Pseudomonas aeruginosa strain PAO1 biofilms; assay: Biofilm inhibition; type: cell-based; details: 24 h growth, WST-8; compound alone
How it was run: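 PAO1 grown overnight in LB at 37 °C with 180 rpm shaking, washed in 0.25% (w/v) nutrient broth and normalised to OD600 1. Inoculated into 0.25% nutrient broth no. 2 containing sterile-filtered test compound at varied concentrations. Incubated 24–25 h at 37 °C, static, humid. Wells washed twice with water, stained 2.5–3 h at 37 °C with 0.5 mM WST-8 plus 20 μM phenazine ethosulfate in 0.25% broth. Supernatant A450 read.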

[5] = tested on: Pseudomonas aeruginosa strain PAO1; assay: Bacterial cell viability in the supernatant of the biofilm inhibition assay; type: cell-based; details: CFU counts in the biofilm supernatant and growth test in full medium
[6] = ITC, 20 mM Tris, 100 mM NaCl, 100 μM CaCl2, pH 7.5, 25 °C
[7] = ITC, 20 mM Tris, 100 mM NaCl, 100 μM CaCl2, pH 7.5, 25 °C, average of two runs

Compound: O=[N+]([O-])c1ccc(O[C@@H]2O[C@H](CO)[C@H](O)[C@H](O)[C@H]2O)cc1 [NPG, 4-nitrophenyl-β-D-galactopyranoside]
ΔH (LecA; [6]): –10.6 ± 0.45 kcal mol^–1
–TΔS (LecA; [6]): 4.0 kcal mol^–1
n (stoichiometry of the binding) (LecA; [7]): 0.91 ± 0.03
r.p./nGal (relative potency per galactoside) (LecA; KD(GalAG0 or GalBG0)/KD(ligand)/nGal): 0.2

Compound: Polymyxin B
Dispersal of already established biofilms ([1]; compound at 10 μM): ∼70% dispersal @ 10 μM
MIC (minimal inhibitory concentration) ([3]; full medium): 2 μg mL^–1 ^f

Compound: NC[C@H]1O[C@H](O[C@H]2[C@H](O)[C@@H](O[C@H]3O[C@H](CO)[C@@H](O)[C@H](N)[C@H]3O)[C@H](N)C[C@@H]2N)[C@H](N)C[C@@H]1O [Tobramycin]
MBIC (minimal biofilm inhibitory concentration) [4]: 0.5 µM
MBC (minimal bactericidal concentration under biofilm forming conditions) [5]: 0.5 µM (≈ 0.234 µg/mL)
MBC (minimal bactericidal concentration under biofilm forming conditions) ([5]; listed as tobramycin): bactericidal antibiofilm effect
Dispersal of already established biofilms ([1]; compound at 4 μM): 100% dispersal @ 4 μM
MIC (minimal inhibitory concentration) [3]: 1 μg mL^–1 ^g

More lines, main results first:

MIC (minimal inhibitory concentration) [2]: >64 µM
Compound: (Ac-KKL)4(KFCxKI)2KHI [AcG2xK]
Dispersal of already established biofilms ([1]; compound at 50 μM): 100% dispersal

Kd (LecB; [6]): 213 ± 2 nM
ΔG (LecB; [6]): –9.10 ± 0.02 kcal mol^–1
ΔH (LecB; [6]): –8.35 ± 0.02 kcal mol^–1
–TΔS (LecB; [6]): –0.74 ± 0.002 kcal mol^–1
n (stoichiometry of the binding) (LecB; [7]): 1.08 ± 0.01
r.p./nsugar (relative potency per fucoside) (LecB; KD(FucOCH3)/KD(ligand)/nFuc): 2
Compound: CC(=O)N[C@H]1C(O)O[C@H](CO)[C@@H](O[C@@H]2O[C@@H](C)[C@@H](O)[C@@H](O)[C@@H]2O)[C@@H]1O[C@@H]1O[C@H](CO)[C@H](O)[C@H](O)[C@H]1O (stereo partly shown) [Le^a, Lewis^a trisaccharide]
